Assay results as given in ChEMBL document CHEMBL3352109, “Synthesis and antifungal activity of substituted salicylaldehyde hydrazones, hydrazides and sulfohydrazides” (Bioorg Med Chem, 2014).
Converted amounts (≈) assume the structure as drawn. The source made the active and inactive calls. The rule behind the calls is not given here.

Columns and labels:
Nakaseomyces glabratus = test: Antifungal activity against Candida glabrata ATCC 48435 by NCCLS method; assay type: functional
In short: (§1)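 Broth dilution per NCCLS yeast reference method, in HEPES-buffered RPMI with 1% DMSO. MIC80 is the lowest concentration giving more than 80% growth inhibition versus positive (no-drug) controls. Read by visual scoring, not absorbance. Highest level tested 125 µg/mL.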

Candida albicans = test: Antifungal activity against Candida albicans ATCC 10231 by NCCLS method; assay type: functional; in short: as §1

Q: What does the source list for `Cc1ccc(O)c(/C=N/NC(=O)c2ccc(O)cc2)c1`?
A: MIC80 (Nakaseomyces glabratus): 1 µg/mL (≈ 3.7 µM); MIC80 (Candida albicans): inactive

Q: Which results are given for `O=[N+]([O-])c1ccc(N/N=C/c2ccc(O)cc2O)cc1`?
A: MIC80 (Nakaseomyces glabratus): 1 µg/mL (≈ 3.66 µM); MIC80 (Candida albicans): inactive

Q: How did the MIC80 (Nakaseomyces glabratus) turn out when `N/N=C/c1ccc(O)cc1O` was run?
A: The MIC80 was 31 µg/mL (≈ 204 µM).

Q: And the MIC80 (Candida albicans)?
A: Its MIC80 is 62 µg/mL (≈ 407 µM).

Q: For `O=C(N/N=C/c1cc([N+](=O)[O-])ccc1O)c1ccccc1`, which MIC80 (Nakaseomyces glabratus) is on record?
A: Its MIC80 is 16 µg/mL (≈ 56.1 µM).

Q: And the MIC80 (Candida albicans)?
A: Its MIC80 is 16 µg/mL (≈ 56.1 µM).

Q: How did the MIC80 (Nakaseomyces glabratus) turn out when `COc1ccc(O)c(/C=N/NC(=O)c2ccccc2O)c1` was run?
A: Its MIC80 is 16 µg/mL (≈ 55.9 µM).

Q: What about the MIC80 (Candida albicans) of the same compound?
A: The MIC80 was 16 µg/mL (≈ 55.9 µM).

Q: `Cc1ccc(O)c(/C=N/Nc2ccc([N+](=O)[O-])cc2)c1` was tested. Which MIC80 (Nakaseomyces glabratus) did it give?
A: The MIC80 was “inactive”.

Q: And the MIC80 (Candida albicans)?
A: The MIC80 was “inactive”.

Q: For `Oc1c(Br)cc(Br)cc1/C=N/Nc1ccccc1`, which MIC80 (Nakaseomyces glabratus) is on record?
A: The MIC80 was 62 µg/mL (≈ 168 µM).

Q: And the MIC80 (Candida albicans)?
A: Its MIC80 is “inactive”.

Q: With `O=C(N/N=C/c1cc(Br)cc(Br)c1O)c1ccccc1` as the compound, how does the MIC80 (Nakaseomyces glabratus) read?
A: The MIC80 was 31 µg/mL (≈ 77.9 µM).

Q: What about the MIC80 (Candida albicans) of the same compound?
A: The MIC80 was 8 µg/mL (≈ 20.1 µM).

Q: Which results are given for `COc1ccc(O)c(/C=N/NC(=O)c2ccccc2)c1`?
A: MIC80 (Nakaseomyces glabratus): 0.5 µg/mL (≈ 1.85 µM); MIC80 (Candida albicans): 4 µg/mL (≈ 14.8 µM)

Q: What does the source list for `COc1ccc(O)c(/C=N/NC(=O)c2ccc([N+](=O)[O-])cc2)c1`?
A: MIC80 (Nakaseomyces glabratus): 2 µg/mL (≈ 6.34 µM); MIC80 (Candida albicans): 125 µg/mL (≈ 396 µM)

Q: With `O=C(N/N=C/c1cc([N+](=O)[O-])cc([N+](=O)[O-])c1O)c1ccccc1` as the compound, how does the MIC80 (Nakaseomyces glabratus) read?
A: The MIC80 was “inactive”.

Q: And the MIC80 (Candida albicans)?
A: Its MIC80 is “inactive”.

Q: For `O=C(N/N=C/c1ccc(/C=N/NC(=O)c2ccc([N+](=O)[O-])cc2)cc1)c1ccc([N+](=O)[O-])cc1`, which MIC80 (Nakaseomyces glabratus) is on record?
A: The MIC80 was “inactive”.

Q: And the MIC80 (Candida albicans)?
A: The MIC80 was “inactive”.

Q: `O=C(N/N=C/c1cc(Cl)cc(Cl)c1O)c1ccc([N+](=O)[O-])cc1` was tested. Which MIC80 (Nakaseomyces glabratus) did it give?
A: The MIC80 was 125 µg/mL (≈ 353 µM).

Q: What about the MIC80 (Candida albicans) of the same compound?
A: Its MIC80 is 31 µg/mL (≈ 87.5 µM).

Q: How did the MIC80 (Nakaseomyces glabratus) turn out when `O=C(N/N=C/c1cc(Cl)ccc1O)c1ccccc1O` was run?
A: The MIC80 was “inactive”.

Q: What about the MIC80 (Candida albicans) of the same compound?
A: Its MIC80 is 8 µg/mL (≈ 27.5 µM).

Q: Which results are given for `O=C(N/N=C/c1cccc(Br)c1O)c1ccc([N+](=O)[O-])cc1`?
A: MIC80 (Nakaseomyces glabratus): 31 µg/mL (≈ 85.1 µM); MIC80 (Candida albicans): 31 µg/mL (≈ 85.1 µM)

Q: Which results are given for `O=[N+]([O-])c1ccc(O)c(/C=N/Nc2ccccc2)c1`?
A: MIC80 (Nakaseomyces glabratus): 16 µg/mL (≈ 62.2 µM); MIC80 (Candida albicans): 31 µg/mL (≈ 121 µM)

Q: What does the source list for `O=C(N/N=C/c1cc(Br)ccc1O)c1ccc(O)cc1`?
A: MIC80 (Nakaseomyces glabratus): 62 µg/mL (≈ 185 µM); MIC80 (Candida albicans): 125 µg/mL (≈ 373 µM)

Q: What does the source list for `O=[N+]([O-])c1ccc(N/N=C/c2cc(Cl)ccc2O)cc1`?
A: MIC80 (Nakaseomyces glabratus): 62 µg/mL (≈ 213 µM); MIC80 (Candida albicans): inactive

Q: What does the source list for `N/N=C/c1cc(Cl)ccc1O`?
A: MIC80 (Nakaseomyces glabratus): 31 µg/mL (≈ 182 µM); MIC80 (Candida albicans): 62 µg/mL (≈ 363 µM)

Q: `Oc1c(Br)cccc1/C=N/Nc1ccccc1` was tested. Which MIC80 (Nakaseomyces glabratus) did it give?
A: Its MIC80 is 16 µg/mL (≈ 55 µM).

Q: And the MIC80 (Candida albicans)?
A: Its MIC80 is 8 µg/mL (≈ 27.5 µM).

Q: With `O=[N+]([O-])c1ccc(N/N=C/c2ccc(O)cc2O)c([N+](=O)[O-])c1` as the compound, how does the MIC80 (Nakaseomyces glabratus) read?
A: The MIC80 was “inactive”.

Q: And the MIC80 (Candida albicans)?
A: The MIC80 was “inactive”.

Q: Which MIC80 (Nakaseomyces glabratus) does the source give for `O=C(N/N=C/c1ccccc1O)c1ccccc1O` here?
A: Its MIC80 is 8 µg/mL (≈ 31.2 µM).

Q: And the MIC80 (Candida albicans)?
A: Its MIC80 is 16 µg/mL (≈ 62.4 µM).

Q: With `Oc1ccc(/C=N/Nc2ccccc2)c(O)c1` as the compound, how does the MIC80 (Nakaseomyces glabratus) read?
A: The MIC80 was 2 µg/mL (≈ 8.76 µM).

Q: And the MIC80 (Candida albicans)?
A: The MIC80 was 31 µg/mL (≈ 136 µM).

Q: With `Oc1ccc(Cl)cc1/C=N/Nc1ccccc1` as the compound, how does the MIC80 (Nakaseomyces glabratus) read?
A: Its MIC80 is 31 µg/mL (≈ 126 µM).

Q: What about the MIC80 (Candida albicans) of the same compound?
A: The MIC80 was 31 µg/mL (≈ 126 µM).

Q: Which results are given for `O=[N+]([O-])c1ccc(N/N=C/c2cc([N+](=O)[O-])ccc2O)cc1`?
A: MIC80 (Nakaseomyces glabratus): 62 µg/mL (≈ 205 µM); MIC80 (Candida albicans): 125 µg/mL (≈ 414 µM)

Q: Which results are given for `O=[N+]([O-])c1ccc(N/N=C/c2cc(Br)cc(Br)c2O)cc1`?
A: MIC80 (Nakaseomyces glabratus): 62 µg/mL (≈ 149 µM); MIC80 (Candida albicans): inactive

Q: With `O=C(N/N=C/c1cc([N+](=O)[O-])ccc1O)c1ccc([N+](=O)[O-])cc1` as the compound, how does the MIC80 (Nakaseomyces glabratus) read?
A: The MIC80 was 16 µg/mL (≈ 48.4 µM).

Q: And the MIC80 (Candida albicans)?
A: The MIC80 was “inactive”.

Q: For `N/N=C/c1cc([N+](=O)[O-])ccc1O`, which MIC80 (Nakaseomyces glabratus) is on record?
A: Its MIC80 is 31 µg/mL (≈ 171 µM).

Q: What about the MIC80 (Candida albicans) of the same compound?
A: The MIC80 was “inactive”.

Q: Which MIC80 (Nakaseomyces glabratus) does the source give for `O=C(N/N=C/c1cc(Br)ccc1O)c1ccccc1` here?
A: The MIC80 was 2 µg/mL (≈ 6.27 µM).

Q: What about the MIC80 (Candida albicans) of the same compound?
A: Its MIC80 is 2 µg/mL (≈ 6.27 µM).

Q: Which MIC80 (Nakaseomyces glabratus) does the source give for `C(=N\Nc1ccccc1)/c1ccc(/C=N/Nc2ccccc2)cc1` here?
A: The MIC80 was 125 µg/mL (≈ 398 µM).

Q: And the MIC80 (Candida albicans)?
A: Its MIC80 is “inactive”.

Q: What does the source list for `N/N=C/c1cc(Cl)cc(Cl)c1O`?
A: MIC80 (Nakaseomyces glabratus): 62 µg/mL (≈ 302 µM); MIC80 (Candida albicans): 16 µg/mL (≈ 78 µM)

Q: Which results are given for `COc1ccc(O)c(/C=N/NC(=O)c2ccc(O)cc2)c1`?
A: MIC80 (Nakaseomyces glabratus): 4 µg/mL (≈ 14 µM); MIC80 (Candida albicans): inactive

Q: For `O=C(N/N=C/c1cc(Cl)cc(Cl)c1O)c1ccccc1`, which MIC80 (Nakaseomyces glabratus) is on record?
A: The MIC80 was 16 µg/mL (≈ 51.8 µM).

Q: And the MIC80 (Candida albicans)?
A: Its MIC80 is 8 µg/mL (≈ 25.9 µM).

Q: Which results are given for `N/N=C/c1cc(Br)ccc1O`?
A: MIC80 (Nakaseomyces glabratus): 62 µg/mL (≈ 288 µM); MIC80 (Candida albicans): 31 µg/mL (≈ 144 µM)

Q: `O=C(N/N=C/c1ccc(O)cc1O)c1ccc([N+](=O)[O-])cc1` was tested. Which MIC80 (Nakaseomyces glabratus) did it give?
A: Its MIC80 is 0.5 µg/mL (≈ 1.66 µM).

Q: And the MIC80 (Candida albicans)?
A: Its MIC80 is “inactive”.

Q: How did the MIC80 (Nakaseomyces glabratus) turn out when `CC(C)(C)c1ccc(C(=O)N/N=C/c2ccccc2O)cc1` was run?
A: The MIC80 was 125 µg/mL (≈ 422 µM).

Q: And the MIC80 (Candida albicans)?
A: The MIC80 was 4 µg/mL (≈ 13.5 µM).
